In the array DNA melting data of Ke et al. (doi:10.1101/2024.01.08.574731) one finds folding enthalpy and Tm data, which are given here for 37 sequences.

Series [1] can be described thus: folding enthalpy; higher = less favourable; fluorescence melt of hairpins on a sequencing array, two-state fit. Particulars: sodium 0.088 M. In a few lines:
(§1)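 Two-state fits, bootstrapped, provided melting temperature and folding enthalpy from Cy3 fluorescence normalised to pre-quench Cy3 and to control constructs. Library hairpins with annealed Cy3 and quencher oligos were imaged on a sequenced MiSeq flow cell in 50 mM Na-HEPES pH 8.0, 25 mM NaCl, at 2.5 °C intervals up to 60 °C. Four replicates were combined with inverse-variance weighting. A 9.35 °C upward shift was applied to fitted temperatures to match UV melts.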

Series [2] can be described thus: melting temperature; fluorescence melt of hairpins on a sequencing array, two-state fit, raised by 9.35 °C to match UV melts. Conditions: sodium 0.088 M. Put shortly:
as §1

In the case of GCGTACGTACGC ((((....)))), the folding enthalpy in series [1] is -29.9 kcal/mol. In addition, in series [2], the Tm stood at 55.3 °C.

Regarding GCACCCGAAAGGGTATGC ((((((....)))..))), the folding enthalpy in series [1] was -13.9 kcal/mol. In addition, in series [2], the Tm was 48.3 °C.

Regarding CGTTTCGGAAACGATACG (((.(((....))).))), in series [1], the folding enthalpy is -33.6 kcal/mol. Moreover, the Tm in series [2] turned out to be 45.6 °C.

Regarding GCTTGTCGAAAGACAGC (((.(((....)))))), the folding enthalpy in series [1] is -19.9 kcal/mol. Moreover, the Tm in series [2] came to 52.9 °C.

As for GCCATACGAAAGTAGGC (((.(((....)))))), the folding enthalpy in series [1] was -28.4 kcal/mol. Further, the Tm in series [2] was 52.6 °C.

With GATAAGACGAAAGTCATC (((..(((....)))))), the folding enthalpy in series [1] is -15.2 kcal/mol. Further, the Tm in series [2] worked out at 26.7 °C.

With GTGAACGAAAGTTAGCAC ((((((....)))..))), the folding enthalpy in series [1] is -12.5 kcal/mol. The Tm in series [2] was 29.1 °C.

Turning to GGTGGGACGAAAGTCACC (((..(((....)))))), the folding enthalpy in series [1] was -14.4 kcal/mol. Besides, the Tm in series [2] was 47 °C.

On to GTGCACGAAAGTGTGCAC ((((((....)))..))), for which the folding enthalpy in series [1] was -34 kcal/mol. In series [2], the Tm was determined as 62.6 °C.

GTCCGGCGAAAGCCAGAC (((.(((....))).))): in series [1], the folding enthalpy was -27.5 kcal/mol. Besides, the Tm in series [2] came to 50.7 °C.

For the sequence GTGAAGGGAAACCCTCAC ((((.((....)).)))), the folding enthalpy in series [1] is -26.9 kcal/mol. Further, the Tm in series [2] is 43.3 °C.

As for GAGAGTGAAAACTCTC ((((((....)))))), the folding enthalpy in series [1] was -32.1 kcal/mol. In addition, the Tm in series [2] was found to be 53.9 °C.

With GGAAACGGAAACGTTCCC ((.((((....)))).)), in series [1], the folding enthalpy was -23.1 kcal/mol. The Tm in series [2] stood at 45.1 °C.

For the sequence GCACCAACGAAAGTTTGC (((..(((....)))))), the folding enthalpy in series [1] was -13.5 kcal/mol. Further, the Tm in series [2] worked out at 27.9 °C.

In the case of GTAGCTGGAAACAGTTAC (((.(((....))).))), the folding enthalpy in series [1] is -32.8 kcal/mol. In series [2], the Tm is 42.8 °C.

In the case of TTGGAGAAATCCAA (((((....))))), the folding enthalpy in series [1] is -11.1 kcal/mol. Also, the Tm in series [2] stood at 35.5 °C.

Regarding GCAAGGGGAAACCCCTGC (((.(((....))).))), the folding enthalpy in series [1] was -27.4 kcal/mol. The Tm in series [2] was 51.1 °C.

Turning to GCTATTCGAAAGAACAGC (((.(((....))).))), the folding enthalpy in series [1] is -29.6 kcal/mol. In addition, the Tm in series [2] came out at 40.4 °C.

For GATCCAACCGTGGATC ((((((....)))))), in series [1], the folding enthalpy is -30.3 kcal/mol. The Tm in series [2] came out at 49.8 °C.

Consider GGCTTGCGAAAGCAGCC (((.(((....)))))), for which the folding enthalpy in series [1] was -29.1 kcal/mol. Besides, in series [2], the Tm amounted to 65.3 °C.

As to GCGTTTTAACGC ((((....)))), the folding enthalpy in series [1] was -26.5 kcal/mol. Also, the Tm in series [2] came out at 57.7 °C.

As for GCCCTGACGAAAGTCGGC (((..(((....)))))), the folding enthalpy in series [1] is -13.6 kcal/mol. The Tm in series [2] came to 48.9 °C.

As for GGTTGACGAAAGTCCACC (((.(((....))).))), in series [1], the folding enthalpy is -32 kcal/mol. For the same sequence, the Tm in series [2] amounted to 50.5 °C.

As to GAACTCGGAAACAAGTTC (((((.(....).))))), the folding enthalpy in series [1] is -22.7 kcal/mol. Moreover, the Tm in series [2] was determined as 34 °C.

GAAACCGGAAACGGTTTC (((((((....))))))): the folding enthalpy in series [1] was -39 kcal/mol. Besides, in series [2], the Tm was 65.7 °C.

On to GTCGCCGAAAGGCCCGAC ((((((....)))..))), for which the folding enthalpy in series [1] is -11.6 kcal/mol. In addition, the Tm in series [2] was 37.4 °C.

Turning to GTGTTCGGAAACGAGCAC (((.(((....))).))), the folding enthalpy in series [1] is -40.4 kcal/mol. Also, the Tm in series [2] was found to be 53.8 °C.

In the case of GCCAGTGGAAACACCAGC ((..(((....)))..)), the folding enthalpy in series [1] was -13.9 kcal/mol. Further, the Tm in series [2] turned out to be 33.1 °C.

For the sequence GGGGACGAAAGTCGGCCC ((((((....)))..))), in series [1], the folding enthalpy is -27.2 kcal/mol. For the same sequence, the Tm in series [2] came out at 56.4 °C.

On to GATCAGCGAAAGCTATC (((.(((....)))))), for which the folding enthalpy in series [1] is -12 kcal/mol. Besides, the Tm in series [2] was determined as 32.6 °C.

Regarding GATTACCGAAAGGTTATC (((.(((....))).))), the folding enthalpy in series [1] was -26.1 kcal/mol. In addition, the Tm in series [2] was 42.4 °C.

For GTTTCCACGAAAGTGAAC (((..(((....)))))), the folding enthalpy in series [1] was -8.62 kcal/mol. Moreover, the Tm in series [2] worked out at 27.2 °C.

As to GCCGTAGGAAACTGTGGC (((..((....))..))), in series [1], the folding enthalpy is -11.4 kcal/mol. Besides, the Tm in series [2] is 43.3 °C.

Turning to GGCGGAGCGAAAGCTGCC (((..(((....)))))), the folding enthalpy in series [1] was -17 kcal/mol. The Tm in series [2] was 52.3 °C.

In the case of GCCTGTCGAAAGACGGC (((.(((....)))))), the folding enthalpy in series [1] was -31.2 kcal/mol. Besides, in series [2], the Tm was 56.5 °C.

With GACCAGACGAAAGTCGTC (((..(((....)))))), the folding enthalpy in series [1] is -12.5 kcal/mol. Also, the Tm in series [2] is 31.7 °C.

GATCACACGGTGATC ((((((...)))))): in series [1], the folding enthalpy is -37.5 kcal/mol. Besides, the Tm in series [2] is 60.5 °C.
